Experiments:
A549 = assay: Cytotoxicity against human A549 cells after 44 hrs by MTT assay; assay type: functional, cell-based; conditions: A549, 44 h
In short: (§1)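 SF-295 cells cultured in RPMI 1640 and A549 cells in F-12, each with 10% FBS, penicillin–streptomycin, amphotericin B and L-glutamine, at 37 °C in 5% CO2. Cells were grown to 60% confluency, then treated for 44 h. Medium was replaced with medium containing 0.06 mg/mL MTT (phenol red-free RPMI for SF-295) for 4 h. Acid/Triton/isopropanol stop solution was added, plates incubated overnight at 37 °C, OD read at 540 and 650 nm, and EC50 calculated.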

SF-295 = assay: Cytotoxicity against human SF295 cells after 44 hrs by MTT assay; assay type: functional, cell-based; conditions: SF-295, 44 h; in short: as §1

| Compound | EC50 (A549) | EC50 (SF-295) |
| --- | --- | --- |
| CCCc1c(O)cc(/C=C/c2cc3c(c(OC)c2)O[C@]2(C)CC[C@@H](O)C(C)(C)[C@H]2C3)cc1O | > 10 µM | 0.9 µM |
| COc1cc(/C=C/c2cc(O)c(CCCO)c(O)c2)cc2c1O[C@]1(C)CC[C@@H](O)C(C)(C)[C@H]1C2 | > 10 µM | 2.5 µM |
| COc1cc(/C=C/c2cc(O)c3c(c2)OCC3)cc2c1O[C@]1(C)CC[C@@H](O)C(C)(C)[C@H]1C2 | > 10 µM | 2.9 µM |
| COc1cc(CCc2cc(O)c(CCC(C)C)c(O)c2)cc2c1O[C@]1(C)CC[C@@H](O)C(C)(C)[C@H]1C2 | > 10 µM | 2.8 µM |
| C=CCc1c(O)cc(/C=C/c2cc3c(c(OC)c2)O[C@]2(C)CC[C@@H](O)C(C)(C)[C@H]2C3)cc1O | > 10 µM | 1.7 µM |
| C#CCc1c(O)cc(/C=C/c2cc3c(c(OC)c2)O[C@]2(C)CC[C@@H](O)C(C)(C)[C@H]2C3)cc1O | > 10 µM | 1.3 µM |
| COc1cc(/C=C/c2cc(O)c3ccoc3c2)cc2c1O[C@]1(C)CC[C@@H](O)C(C)(C)[C@H]1C2 | > 10 µM | 4.8 µM |
| COc1cc(/C=C\c2cc(O)c(C/C=C(\C)CCC=C(C)C)c(O)c2)cc2c1O[C@]1(C)CC[C@@H](O)C(C)(C)[C@H]1C2 | > 10 µM | > 10 µM |
| COc1cc(CCc2cc(O)c(CC=C(C)C)c(O)c2)cc2c1O[C@]1(C)CC[C@@H](O)C(C)(C)[C@H]1C2 | > 10 µM | 2.9 µM |

Source: ChEMBL document CHEMBL1156920, “Structural analogues of schweinfurthin F: probing the steric, electronic, and hydrophobic properties of the D-ring substructure” (Bioorg Med Chem, 2010)
